Broadly, the EC50 is the concentration that produces a half-maximal response.

In series [1] the test system is Macrophage. The experiment in a line: Cytotoxicity against mouse primary macrophage cells assessed as reduction in cell viability. The format is cell-based. Put shortly: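 Macrophage toxicity was scored microscopically within the L. infantum assays, using cell detachment, lysis and granulation. At least 500 cells over adjacent fields were scored semi-quantitatively, and CC₅₀ was taken from % reduction in normal cells versus untreated controls.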

Series [2] concerns Trypanosoma brucei brucei. The experiment in a line: Antitrypanosomal activity against Trypanosoma brucei brucei assessed as parasite growth inhibition. The format is functional, organism-based.
Series [3] concerns MRC5. The experiment in a line: Cytotoxicity against human MRC5 cells assessed as reduction in cell viability after 3 days by resazurin dye based fluorimetric analysis. The following applies: MRC5, 72 h. An outline of the steps:
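MRC-5_SV2 cells, 1.5×10⁵ cells/mL in MEM with Earl's salts, L-glutamine, NaHCO₃ and 5% inactivated FCS, were exposed 3 days at 37 °C, 5% CO₂ to a 10-point 4-fold dilution series, final DMSO <1%. Resazurin was added for 4 h, fluorescence read at ex 550/em 590 nm, and IC₅₀ derived versus untreated and medium controls.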
Background: Resazurin is reduced to fluorescent resorufin, in cell work by metabolically active cells.

Series [4] has as its system Trypanosoma cruzi. In words: Antitrypanosomal activity against Trypanosoma cruzi Tulahuen CL2 infected in human MRC5 cells assessed as inhibition of parasite growth incubated for 7 days by chlorophenol red-fl-D-galactopyranoside based spectrophotometric analysis. The note with it: Tulahuen CL2, MRC5, 168 h. The format is functional, organism-based. An outline of the steps:
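T. cruzi Tulahuen CL2 β-galactosidase strain was maintained on MRC-5_SV2 cells. Wells held 4×10³ cells plus 4×10⁴ parasites with a 10-point 4-fold compound series, final DMSO <1%. After 7 days at 37 °C, 5% CO₂, substrate was added and absorbance read at 540 nm after 4 h at 37 °C. IC₅₀ was taken from % reduction versus infected and uninfected controls.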

Series [5] can be described thus: Selectivity index, ratio of EC50 for cytotoxicity against mouse primary macrophage to EC50 for antileishmanial activity against Leishmania infantum MHOM/MA(BE)/67 infected in mouse primary peritoneal macrophages. The following applies: read-out: Ratio EC50. The format is toxicity.
For series [6], the system named is Trypanosoma brucei rhodesiense. In words: Antitrypanosomal activity against Trypanosoma brucei rhodesiense assessed as parasite growth inhibition. The format is functional, organism-based.
A short description of series [7]: Selectivity index, ratio of EC50 for human MRC5 cells to EC50 for antitrypanosomal activity against Trypanosoma brucei rhodesiense. The class given is toxicity. The note with it: read-out: Ratio EC50. Put shortly:
(§1)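 Selectivity index is the MRC-5 EC₅₀ divided by the parasite EC₅₀.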

In series [8] the test system is Leishmania infantum. The experiment in a line: Antileishmanial activity against Leishmania infantum MHOM/MA(BE)/67 infected in mouse primary peritoneal macrophages treated 2 hrs post-infection and incubated for 5 days by Giemsa staining based microscopic analysis. The format is functional, organism-based. The note with it: MHOM/MA(BE)/67, Peritoneal macrophage. An outline of the steps:
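Peritoneal macrophages from mice, harvested 2 days after 2% potato starch stimulation, infected after 48 h with L. infantum in supplemented RPMI-1640 with 5% FCS. Compounds were added 2 h post-infection as a 10-point 4-fold dilution series, final DMSO <1%, and incubated 5 days at 37 °C, 5% CO₂. Amastigotes per macrophage were counted after 10% Giemsa staining, and IC₅₀ was taken from % reduction versus untreated-infected controls.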

The nature of series [9]: Selectivity index, ratio of EC50 for cytotoxicity against human MRC5 cells to EC50 for antitrypanosomal activity against Trypanosoma cruzi Tulahuen CL2 infected in human MRC5 cells. The class given is toxicity, cell-based. The following applies: read-out: Ratio EC50. Put shortly: as §1
The nature of series [10]: Selectivity index, ratio of EC50 for human MRC5 cells to EC50 for antitrypanosomal activity against Trypanosoma brucei brucei. The class given is toxicity. The following applies: read-out: Ratio EC50. Put shortly:
as §1

Consider `N#Cc1cn([C@@H]2O[C@H](CO)[C@@H](F)[C@H]2O)c2ncnc(N)c12`, for which the EC50 was determined as 2 µM in series [1]; 10.5 µM in [2]; 1.32 µM in series [3]; 9.66 µM in series [4]; 0.38 µM in series [6]; 2.03 µM in [8]. Also, the selectivity ratio was under 1 in series [5], 3 in [7] and under 1 in series [9].
For the compound `O=C(Cn1ccnc1[N+](=O)[O-])NCc1ccccc1` [BENZNIDAZOLE], the EC50 in [4] is 2.02 µM.
`Nc1ncnc2c1ccn2[C@@H]1O[C@H](CO)[C@H](F)[C@H]1O`: the EC50 in series [1] is over 64 µM; in series [2] it was 0.04 µM; in series [3] it was over 64 µM; in series [4], over 64 µM; in series [6], 0.0063 µM; in series [8], over 64 µM. Further, the selectivity ratio was over 1590 in series [10] and over 10100 in series [7].
For the compound `COc1ncnc2c1c(Br)cn2[C@@H]1O[C@H](CO)[C@@H](F)[C@H]1O`, the EC50 in series [1] is over 64 µM; in series [2] it was 8.64 µM; in series [3] it was over 64 µM; in series [4], over 64 µM; in [6] it was 51.6 µM; in [8], over 64 µM. In addition, the selectivity ratio in series [10] is 7; in [7] it was 1.
On to `Nc1nc2c(ncn2[C@@H]2O[C@H](CO)[C@@H](F)[C@H]2O)c(=O)[nH]1`, for which the EC50 in [1] was over 64 µM; in [2], 42 µM; in series [3], 42 µM; in series [4], 34.6 µM; in series [6], over 64 µM; in series [8] it was 46.9 µM. For the same compound, the selectivity ratio in series [5] is over 1; in series [9] it was 1.
With `O=c1[nH]cnc2c1c(F)cn2[C@@H]1O[C@H](CO)[C@@H](F)[C@H]1O`, the EC50 in [1], in [2], in series [3], in [4], in series [6] and in series [8] was over 64 µM throughout.
Regarding `Nc1ncnc2c1c(Br)cn2[C@@H]1O[C@H](CO)[C@@H](F)[C@H]1O`, the EC50 in series [1] came to 1.02 µM; in [2], 0.031 µM; in series [3], 32 µM; in series [4] it was 0.041 µM; in [6] it was 0.028 µM; in series [8], 0.37 µM. The selectivity ratio in series [5] amounted to 3; in series [7], 1150; in series [9] it was 779.
For `O=c1[nH]cnc2c1c(-c1ccccc1)cn2[C@@H]1O[C@H](CO)[C@@H](F)[C@H]1O`, the EC50 in series [1], in [2], in series [3], in [4], in series [6] and in [8] was over 64 µM in each case.
Consider `Nc1ncnc2c1c(F)cn2[C@@H]1O[C@H](CO)[C@@H](F)[C@H]1O`, for which the EC50 in series [1] is 2 µM; in [2], 0.47 µM; in series [3], 5.49 µM; in series [4], 0.25 µM; in series [6] it was 0.16 µM; in series [8] it was 1.75 µM. Further, the selectivity ratio in [10] stood at 9; in series [7], 27; in series [9] it was 22.
For the compound `COc1nc(N)nc2c1c(Br)cn2[C@@H]1O[C@H](CO)[C@@H](F)[C@H]1O`, the EC50 in [1], in [2], in [3], in [4], in [6] and in series [8] was over 64 µM throughout.
As for `Cc1ccc(C(=O)Nc2ccc(S(=O)(=O)O)c3cc(S(=O)(=O)O)cc(S(=O)(=O)O)c23)cc1NC(=O)c1cccc(NC(=O)Nc2cccc(C(=O)Nc3cc(C(=O)Nc4ccc(S(=O)(=O)O)c5cc(S(=O)(=O)O)cc(S(=O)(=O)O)c45)ccc3C)c2)c1` [SURAMIN], in series [2], the EC50 was found to be 0.03 µM.
In the case of `O=c1[nH]cnc2c1c(Br)cn2[C@@H]1O[C@H](CO)[C@@H](F)[C@H]1O`, the concentration giving a half-maximal response (EC50) in series [1], in [2], in series [3], in series [4], in series [6] and in series [8] was over 64 µM in each case.
For `COc1nc(N)nc2c1ccn2[C@@H]1O[C@H](CO)[C@@H](F)[C@H]1O`, the EC50 in [1], in [2], in series [3], in series [4], in series [6] and in series [8] was over 64 µM in each case.
As to `Nc1ncnc2c1c(C(F)(F)F)cn2[C@@H]1O[C@H](CO)[C@@H](F)[C@H]1O`, the EC50 in [1] amounted to 32 µM; in series [2], 2.02 µM; in series [3], 7.01 µM; in series [4], 3.17 µM; in series [6], 2.06 µM; in [8], 27.3 µM. Further, the selectivity ratio in series [5] was 1; in [10], 3; in series [7], 3.
On to `CCc1cn([C@@H]2O[C@H](CO)[C@@H](F)[C@H]2O)c2ncnc(N)c12`, for which the EC50 is over 64 µM in series [1]; 20.5 µM in [2]; 40.3 µM in series [3]; over 64 µM in [4]; 21.3 µM in [6]; over 64 µM in series [8]. The selectivity ratio was 2 in [10], 2 in series [7] and under 1 in series [9].
In the case of `Nc1nc(N)c2ncn([C@@H]3O[C@H](CO)[C@@H](F)[C@H]3O)c2n1`, the EC50 in series [1], in series [2], in series [3], in series [4], in series [6] and in [8] was over 64 µM each time.
With `O=c1[nH]cnc2c1c(Cl)cn2[C@@H]1O[C@H](CO)[C@@H](F)[C@H]1O`, the EC50 in series [1], in series [2], in series [3], in series [4], in series [6] and in series [8] was over 64 µM throughout.
Take `COc1ncnc2c1ncn2[C@@H]1O[C@H](CO)[C@@H](F)[C@H]1O`: the EC50 was over 64 µM in series [1]; 33.5 µM in [2]; over 64 µM in series [3]; 30.1 µM in series [4]; 35.2 µM in [6]; over 64 µM in series [8]. Also, the figures for the selectivity ratio in [10], in [7] and in series [9] were 2, 2 and over 2, respectively.
For the compound `O=c1[nH]cnc2c1ncn2[C@@H]1O[C@H](CO)[C@@H](F)[C@H]1O`, the EC50 is over 64 µM in series [1]; over 64 µM in series [2]; over 64 µM in [3]; 4.28 µM in series [4]; over 64 µM in series [6]; over 64 µM in series [8]. The selectivity ratio in series [9] is over 15.
Regarding `CCCCCCCCCCCCCCCCOP(=O)([O-])OCC[N+](C)(C)C` [MILTEFOSINE], the EC50 in [8] was found to be 7.47 µM.
For the compound `O=c1[nH]cnc2c1ccn2[C@@H]1O[C@H](CO)[C@@H](F)[C@H]1O`, the EC50 in [1], in [2], in series [3], in series [4], in [6] and in series [8] was over 64 µM throughout.
In the case of `OC[C@H]1O[C@@H](n2cc(Br)c3c(O)ncnc32)[C@H](O)[C@H]1F`, the EC50 is over 64 µM in series [1]; 16 µM in series [2]; over 64 µM in series [3]; over 64 µM in series [4]; 1.57 µM in series [6]; over 64 µM in [8]. Also, the selectivity ratio in series [10] was over 4; in [7], over 41.
With `Nc1nc2c(ccn2[C@@H]2O[C@H](CO)[C@@H](F)[C@H]2O)c(=O)[nH]1`, the EC50 in series [1], in series [2], in series [3], in [4], in [6] and in [8] was over 64 µM in each case.
Take `O=c1[nH]cnc2c1c(I)cn2[C@@H]1O[C@H](CO)[C@@H](F)[C@H]1O`: the EC50 in [1], in [2], in [3], in [4], in series [6] and in series [8] was over 64 µM throughout.

The values are drawn from ChEMBL document CHEMBL4813968, “Synthesis and evaluation of 3'-fluorinated 7-deazapurine nucleosides as antikinetoplastid agents” (Eur J Med Chem, 2021).
